Here are results for 23 compounds from ChEMBL document CHEMBL1129244, “Inhibition of UDP-N-acetylglucosamine import into Golgi membranes by nucleoside monophosphates” (J Med Chem, 1996).

SMILES strings stand for the structures.

A short description of experiment [1]: (§1) The compound was tested for inhibition of the rate of 1 uM UDP-[3H]-GlcNAc import into the lumen of the Golgi membranes. It counts as functional, Oryctolagus cuniculus. The method, boiled down: (§2)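 Golgi-enriched membranes from rabbit liver homogenate incubated with 1 μM UDP-[³H]GlcNAc plus a range of inhibitor concentrations. Import into the lumen was measured by filtration under initial-velocity conditions, after 90 s at 25 °C, where uptake is linear with time. IC50 and standard deviation were obtained by curve fitting. For UDP, assays included 2 mM EDTA.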

The nature of experiment [2]: In vitro inhibition of UDP-[3H]-GlcNAc import into the lumen of the Golgi membranes from rabbit liver homogenate. It counts as functional, tissue-based, Oryctolagus cuniculus. The method, boiled down:
as §2

Experiment [3] can be described thus: Inhibitory concentration at which there is accumulation of UDP-[3H]-GlcNAc in the lumen of the Golgi membranes. It counts as functional, cell membranes, Oryctolagus cuniculus. The gist of the method: (§3)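 Rabbit liver Golgi-enriched membranes were incubated as in the import assay with 1 μM UDP-[³H]GlcNAc and varied inhibitor concentrations. Uptake was allowed to reach equilibrium (20–30 min) before membrane-associated label was measured by filtration. 1 mM AMP-PNP was added to limit UDP-GlcNAc degradation. IC50 was derived by curve fitting; values are averages of at least three independent measurements.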

Experiment [4] can be described thus: The compound was tested for extent of 1 uM UDP-[3H]-GlcNAc accumulation into the lumen of the Golgi membranes from rabbit liver homogenate. It counts as functional, tissue-based, Oryctolagus cuniculus. The gist of the method:
as §3

The next experiment is filed under the species Oryctolagus cuniculus. The description is as §1. The experiment is classed as functional.
Experiment [5] in a line: The compound was tested for extent of UDP-[3H]-GlcNAc accumulation into the lumen of the Golgi membranes. The experiment is classed as functional, Oryctolagus cuniculus. The gist of the method: as §3

Turning to `N[C@H]1[C@@H](OP(=O)(O)OP(=O)(O)OC[C@H]2O[C@@H](n3ccc(=O)[nH]c3=O)[C@H](O)[C@@H]2O)O[C@H](CO)[C@H](O)[C@@H]1O` [URACIL DIPHOSPHATE GALACTOSAMINE], the IC50 in experiment [1] turned out to be 40 µM. In the case of `O=c1[nH]c(=O)n([C@H]2C[C@H](O)[C@@H](COP(=O)(O)O)O2)cc1/C=C/Br`, 5 µM corresponded to half-maximal inhibition in experiment [1] (IC50). The compound `Nc1ccn([C@@H]2O[C@H](COP(=O)(O)O)[C@@H](O)[C@H]2O)c(=O)n1` (stereo in doubt; form 1) had an IC50 in experiment [2] above 100 µM. For `Cc1cn([C@H]2C[C@H](O)[C@@H](COP(=O)(O)O)O2)c(=O)[nH]c1=O` [THYMIDINE MONOPHOSPHATE], the values for the IC50 in experiment [2], in experiment [3] and in experiment [4] were 10 µM, 11 µM and 11 µM, respectively. `CC(=O)N[C@@H]1[C@H](OP(=O)(O)OP(=O)(O)OC[C@H]2O[C@@H](n3ccc(=O)[nH]c3=O)[C@H](O)[C@@H]2O)O[C@@H](CO)[C@H](O)[C@H]1O`: the Km in the experiment filed under Oryctolagus cuniculus turned out to be 2 µM. Moreover, the IC50 in experiment [1] worked out at 7 µM; in experiment [3], 4 µM. For `CC(=O)N[C@H]1[C@H]([C@H](O)[C@H](O)CO)O[C@](OP(=O)(O)OC[C@H]2O[C@@H](n3ccc(N)nc3=O)[C@H](O)[C@@H]2O)(C(=O)O)C[C@@H]1O`, the IC50 in experiment [2] is above 50 µM; in experiment [3] it was 35 µM.

Take `O=c1ccn(C2O[C@H](COP(=O)(O)O)[C@@H](O)[C@@H]2O)c(=O)[nH]1` (stereo partly specified): the IC50 was 8 µM in experiment [2], 4 µM in experiment [3] and 4 µM in experiment [5]. For the compound `O=c1[nH]c(=O)n(C2CC(F)C(COP(=O)(O)O)O2)cc1Cl` (stereo unspecified), the IC50 was 9 µM in experiment [2] and 4 µM in experiment [5]. Turning to `Cc1cn([C@H]2CC[C@H](COP(=O)(O)O)O2)c(=O)[nH]c1=O`, the IC50 in experiment [2] is above 200 µM.

`O=c1ccn([C@H]2C[C@H](O)[C@@H](COP(=O)(O)O)O2)c(=O)[nH]1` [DEOXYURIDINE MONOPHOSPHATE] registered an IC50 in experiment [2] of 8 µM. The compound `Cc1cn([C@H]2CC[C@@H](COP(=O)(O)O)O2)c(=O)[nH]c1=O` had an IC50 in experiment [2] of 9 µM. Take `CCc1cn(C2O[C@H](COP(=O)(O)O)[C@@H](O)[C@@H]2O)c(=O)[nH]c1=O` (stereo partly specified): the IC50 came out at 3.5 µM in experiment [2] and 5 µM in experiment [5]. For `CCCc1cn([C@H]2C[C@H](O)[C@@H](COP(=O)(O)O)O2)c(=O)[nH]c1=O`, the half-inhibitory concentration (IC50) in experiment [1] is 100 µM. As to `Cc1cn([C@H]2C[C@H](N=[N+]=[N-])[C@@H](COP(=O)(O)O)O2)c(=O)[nH]c1=O` (stereo in doubt; form 2) [AZIDOTHYMIDINE MONOPHOSPHATE], the values for the IC50 in experiment [2], in experiment [3] and in experiment [5] were 85 µM, above 100 µM and above 100 µM, respectively. As to `O=c1[nH]c(=O)n(C2CSC(COP(=O)(O)O)O2)cc1F` (stereo unspecified), the concentration for half-maximal inhibition (IC50) in experiment [2] turned out to be 18 µM; in experiment [5] it was 35 µM. `Nc1ccn([C@@H]2O[C@H](COP(=O)(O)O)[C@@H](O)[C@H]2O)c(=O)n1` (stereo in doubt; form 2) showed an IC50 in experiment [2] of 10 µM. That is a double-digit micromolar value. Compound `Cc1cn(C2CC(F)C(COP(=O)(O)O)O2)c(=O)[nH]c1=O` (stereo unspecified) had an IC50 in experiment [2] of 1.5 µM.

Take `Cc1cn([C@H]2C[C@H](N=[N+]=[N-])[C@@H](COP(=O)(O)O)O2)c(=O)[nH]c1=O` (stereo in doubt; form 1) [AZIDOTHYMIDINE MONOPHOSPHATE]: the results for the IC50 in experiment [2], in experiment [3] and in experiment [5] were 7 µM, 5 µM and 5 µM, respectively. In the case of `Cc1cn([C@@H]2O[C@H](COP(=O)(O)O)[C@@H](O)[C@@H]2F)c(=O)[nH]c1=O`, the IC50 in experiment [2] was above 200 µM.

For `CC#Cc1cn([C@H]2C[C@H](O)[C@@H](COP(=O)(O)O)O2)c(=O)[nH]c1=O`, the IC50 in experiment [2] and in experiment [5] was above 40 µM throughout.

`Cc1cn(COCCOP(=O)(O)O)c(=O)[nH]c1=O`: the IC50 in experiment [2], in experiment [3] and in experiment [5] was above 100 µM throughout. In turn, `O=c1ccn([C@@H]2O[C@H](COP(=O)(O)O)[C@@H](O)[C@H]2F)c(=O)[nH]1` returned an IC50 in experiment [2] of 11 µM. That is a double-digit micromolar value. On to `N[C@H]1[C@@H](OP(=O)(O)OP(=O)(O)OC[C@H]2O[C@@H](n3ccc(=O)[nH]c3=O)[C@H](O)[C@@H]2O)O[C@H](CO)[C@@H](O)[C@@H]1O` [URACIL DIPHOSPHATE GLUCOSAMINE], for which the IC50 in experiment [1] was 7 µM; in experiment [3], above 40 µM.

The term IC50 denotes the point on the concentration scale where inhibition reaches its midpoint. Read a high IC50 as weaker potency in that assay. Usually Km stands for the concentration of substrate that gives half-maximal velocity.
